TAAR1 ag: human TAAR1 agonism. Q96RJ0. CHO RD-HGA16 TAAR1, Fluo-8 calcium fluorescence; vehicle wells 0%, saturating PEA agonist 100%. activation, % at 3 µM. 360,000 tested, 0.99% active;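 active = activation above the mean activation of all test compounds in the run plus 3 SD, cut at about 38% in these data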
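Benchmarks: low control DMSO, high control PEA (EC100); System: CHO RD-HGA16 cells carrying human TAAR1 plus Gα16; Detection: Fluo-8 fluorescence, 5 s baseline then 140 s kinetic read; Schedule: 17-24 h plating, Fluo-8 75 min 37 °C, 30 min RT; Read-out basis: % activation from peak over basal fluorescence ratio, DMSO-to-PEA scaled.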
TAAR1 antagonist: human TAAR1 antagonism; Q96RJ0; 360,000 tested, 1.5% active; inhibition, % at 3 µM; CHO RD-HGA16 TAAR1, Fluo-8 calcium fluorescence, antagonist;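 active = inhibition above a per-plate cutoff, the mean inhibition of test compounds on that plate plus 3 SD, cut at about 49% in these data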;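 also: 0% = DMSO plus EC80 beta-PEA response and 100% = DMSO alone without agonist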
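System: RD-HGA16 CHO cells with stable hTAAR1 and Gα16 | Probe or stimulus: EC80 β-phenethylamine stimulus | Dosing: 3 µM, single point | Times: Dye loading 75 min at 37 °C, then 30 min room temperature | Measured by: Fluo-8 calcium-sensitive fluorescence | Read-out basis: % inhibition of agonist calcium response | Replicates: n of 1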
OX1R antag-1: human HCRTR1 antagonism. 330,000 tested, 0.43% active. AID 434989. CHO/OX1R cells, Fluo-8 calcium fluorescence, orexin A. inhibition, % at 5 µM. O43613;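 active = inhibition above its plate's threshold, mean inhibition of all tested compounds on the plate plus 3 SD, cut at about 37% in these data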;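 also: 0% = orexin A challenge wells and 100% = SB-334867-A antagonist wells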
Target sequence (O43613 whole entry, looked up): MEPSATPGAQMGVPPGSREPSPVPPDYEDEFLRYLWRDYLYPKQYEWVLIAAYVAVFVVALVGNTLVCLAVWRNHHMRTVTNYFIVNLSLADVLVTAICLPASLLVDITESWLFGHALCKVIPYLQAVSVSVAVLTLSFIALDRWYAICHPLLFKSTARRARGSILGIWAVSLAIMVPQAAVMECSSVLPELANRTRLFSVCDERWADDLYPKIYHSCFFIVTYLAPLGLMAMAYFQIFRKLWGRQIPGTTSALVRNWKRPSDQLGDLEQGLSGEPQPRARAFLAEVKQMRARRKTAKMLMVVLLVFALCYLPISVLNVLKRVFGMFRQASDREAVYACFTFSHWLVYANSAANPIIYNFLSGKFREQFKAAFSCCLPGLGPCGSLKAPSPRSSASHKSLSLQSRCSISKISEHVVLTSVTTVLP
OX1R antag-2: antagonists of human orexin 1 receptor (OX1R); O43613; OX1R-expressing cells, FRET antagonist read-out; inhibition, % at 6.6 µM; 330,000 tested, 1.8% active; AID 485270; in the data active = inhibition mostly above about 38%, no sharp cut-off; inactive = mostly below about 40%;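 also: 0% = agonist challenge alone and 100% = reference antagonist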
CHO parental Ca: counter-screen: ATP calcium response change in parental CHO cells. parental CHO-K1, ATP-induced calcium, Fluo-8 fluorescence. inhibition, % at 5.6 µM. 330,000 tested, 0.63% active. AID 463079;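 active = inhibition above that plate's mean sample inhibition plus 3 SD, cut at about 26% in these data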;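 also: 0% = ATP-challenged DMSO wells and 100% = DMSO wells without ATP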
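Material: Parental CHO cells | Reagent: ATP | Compound dosing: Single nominal dose of 5.6 µM per compound | Detection: Intracellular calcium via Fluo-8 no-wash fluorescent dye | Read-out: % inhibition of ATP-induced calcium mobilization | Benchmarks: Low control ATP plus DMSO, high control DMSO only | Replicates: Singlicate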
OX1R HTRF confirm: OX1R (human) antagonism, HTRF confirmed | inhibition, % at 6.6 µM | AID 492964 | shares compounds with OX1R antag-2 | 1,800 tested, 49% active | OX1R-expressing cells, HTRF antagonist assay; in the data active = inhibition above about 55%;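 also: CHO cells expressing OX1R stimulated with orexin A at about EC80; 0% = agonist challenge alone and 100% = reference antagonist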
CHO-K1 HTRF cnt: counter-screen for OX1R antagonists: effect in parental CHO-K1 cells. 1,800 tested, 48% active. HTRF counterscreen. shares compounds with OX1R antag-2. inhibition, % at 6.6 µM; in the data active = inhibition above about 17%;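 also: 0% = agonist challenge with vehicle and 100% = vehicle alone without agonist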
* marks the source's active call; other numbers are inactive results; . = no result given. Hits are enriched below; roughly 4% of the tested compounds scored in any of these assays.

SMILES | TAAR1 ag | TAAR1 antagonist | OX1R antag-1 | OX1R antag-2 | CHO parental Ca | OX1R HTRF confirm | CHO-K1 HTRF cnt
CCn1c2ccccc2c2cc(NC(=O)c3ccco3)ccc21 | -2 | 12 | 18 | 77* | -24 | 52 | 16
Oc1ccc(N=Nc2ccc3c(c2)OCCO3)c(O)c1 | 1 | -15 | -7 | 14 | 6 | . | .
O=C(CCc1ccc(O)cc1)c1c(O)cc(O)cc1O | 12 | 42 | 15 | 37 | 12 | . | .
CCC(C)c1ccc(C(CC)NC(=O)C2CCCO2)cc1 (stereo not drawn) | 4 | 16 | -4 | 2 | 10 | . | .
O=C(CSc1nnc2ccccn12)NNC(=O)c1ccc([N+](=O)[O-])cc1 | 1 | -15 | -6 | 97* | -9 | 35 | 36*
CC(C)CN(C(=O)c1cc([N+](=O)[O-])cc([N+](=O)[O-])c1)C1CCS(=O)(=O)C1 (stereo not drawn) | 3 | -40 | -6 | 91* | -6 | 70* | 50*
O=C(C1CCN(S(=O)(=O)c2cccc3nsnc23)CC1)N1CCN(c2ccccc2F)CC1 | 15 | 20 | -16 | 38 | -9 | . | .
O=C(CSc1n[nH]c(=O)[nH]c1=O)c1ccc([N+](=O)[O-])cc1 | 2 | -25 | -14 | 134* | -6 | 56* | 80*
CC(=O)Oc1cccc2c1C(=O)c1c(OC(C)=O)cc(C(=O)O)cc1C2=O | 3 | -2 | -7 | 95* | 5 | 56* | 112*
O=C(c1cc([N+](=O)[O-])cc([N+](=O)[O-])c1)N(c1ccccn1)c1ccccn1 | 2 | 11 | 5 | 103* | 8 | 49 | 72*
CCOC(=O)c1c(C)oc2c1C(=O)c1ccccc1C2=O | 10 | -17 | -20 | 85* | -7 | 82* | 47*
O=C(c1ccc([N+](=O)[O-])cc1)N1CCc2ccccc2C1 | 0 | 7 | 4 | 12 | 4 | . | .
Cc1ccc2nc3ccc(N4CCN(C)CC4)nn3c(=O)c2c1 | -3 | 3 | -11 | 77* | -13 | 36 | 25*
Cc1cnc2cc([N+](=O)[O-])ccc2n1 | 0 | -1 | 2 | 101* | -10 | 66* | 84*
O=C(COc1ncnc2ccc(Br)cc12)NCc1ccco1 | 0 | -2 | -17 | 7 | -12 | . | .
CCc1noc(C)c1C(=O)N1CCCSC1=Nc1ccccc1Cl | 1 | -16 | -28 | 19 | -18 | . | .
COc1ccccc1NS(=O)(=O)c1ccc(Cl)cc1 | 5 | -5 | -4 | 1 | -18 | . | .
O=[N+]([O-])c1c(NCCO)cc(N2CCC3(CC2)OCCO3)c2nonc12 | 1 | 0 | 4 | 170* | 0 | 46 | 82*
Cc1ccc(-c2ccccc2NC(=O)CS(=O)CC(=O)Nc2ccc(C)c(Cl)c2)o1 (stereo not drawn) | 6 | -5 | 11 | 82* | 6 | 43 | 7
Cc1ccnc(N2C(=O)c3cccc4c([N+](=O)[O-])ccc(c34)C2=O)c1 | 0 | 2 | 12 | 107* | 9 | 48 | 73*
O=C(CC1SC(=O)N(c2ccccc2)C1=O)Nc1cccc2ccccc12 (stereo not drawn) | 0 | -6 | -14 | 4 | -14 | . | .
Cn1c(N=NC(=O)c2ccccc2)c(O)c2ccccc21 | 2 | 2 | -15 | 137* | -23 | 98* | 52*
COc1ccccc1NC(=O)c1nn(-c2cccc(C(F)(F)F)c2)ccc1=O | 12 | 21 | 12 | 82* | -6 | 66* | 5
Cc1csc(N2CCN(c3cc4c(cc3Cl)nc(-c3ccncc3)n4CCCN3CCCC3)CC2)n1 | 9 | 3 | -49 | 23 | -29 | . | .
Cc1cc(C=C2C(=O)c3ccccc3C2=O)c(C)n1C | 1 | 8 | 10 | 92* | -8 | 38 | 14
SMILES | TAAR1 ag | TAAR1 antagonist | OX1R antag-1 | OX1R antag-2 | CHO parental Ca | OX1R HTRF confirm | CHO-K1 HTRF cnt
Cc1ccc(CCNC(=O)CCCn2nc(C)c3c(C)n(-c4ccc(C)cc4)nc3c2=O)cc1 | -3 | -37 | -34 | 7 | -26 | . | .
C[C@H]1CN(c2ccc(N3CCNC[C@@H]3C)cc2C#N)CCN1Cc1ccccc1 | 11 | -11 | . | . | . | . | .
O=C(COC(=O)c1cc(=O)[nH]c2ccccc12)Nc1nccs1 | 3 | -2 | -5 | 14 | -8 | . | .
O=C1C=C(N2CCCCC2)c2ccccc2C1=O | 2 | 7 | -19 | 84* | -9 | 66* | 110*
Cc1ccc2ncnc(Nc3ccc(C)c(C)c3)c2c1 | -2 | -13 | -29 | 78* | -13 | 42 | 12
Cc1ccc(N2C(=O)c3ccc(C(=O)NCCN4CCOCC4)cc3C2=O)cc1 | 8 | 4 | -12 | 82* | -6 | 51 | 44*
COC(=O)C1=C(C)N(C)C(=NCc2ccccc2C(F)(F)F)NC1c1cccc(F)c1 (stereo not drawn) | 5 | 6 | . | . | . | . | .
Cc1[nH]c2ccccc2c1/C=N/Nc1nncn1N | 3 | -16 | 21 | 139* | -4 | 17 | 10
Cn1c2ccccc2c2cc(/C=N/NC(=O)c3ccc(N)cc3)ccc21 | 5 | 10 | 23 | 88* | -30 | 88* | 8
CCNC(=O)NC(=O)CSc1ccc(S(=O)(=O)N(C)C2CCCCC2)cn1 | -2 | -5 | -21 | 6 | -14 | . | .
Cc1ccc2c(c1)c1nc3ccccc3nc1n2C | -1 | -41 | 10 | 94* | -17 | 91* | 5
COc1cccc(C(=O)/C(C#N)=N/Nc2cccc(-c3ccnc(C)n3)c2)c1 | 8 | 4 | -13 | 77* | -2 | 50 | 18*
COc1ccccc1CNC(=O)[C@H](C)NC(=O)C1CCN(C(=O)[C@H](CCSC)NC(=O)OC(C)(C)C)CC1 | 2 | 10 | -3 | 11 | -16 | . | .
Cc1ccc(NC(=O)CCC(=O)c2ccc(F)cc2)cc1Cl | 4 | 8 | -3 | 22 | 17 | . | .
CCOCCCNC(=O)CN1C(=O)/C(=C/c2ccccc2)Sc2ccccc21 | 1 | 18 | 12 | 81* | -14 | 87* | 9
Cc1ccc2cc3cc(C(=O)NCCCN4CCCCCC4)oc3nc2c1 | 0 | -1 | -24 | 82* | -27 | 42 | 36*
CC(=O)Nc1cccc(-c2nc3ccccc3o2)c1 | 4 | -2 | 25 | 80* | -11 | 66* | 1
NS(=O)(=O)c1ccc(CCNC(=O)C2CCCN(S(=O)(=O)c3cccnc3)C2)cc1 (stereo not drawn) | 1 | -29 | -25 | 3 | -13 | . | .
CCOC(=O)C1CCN(C2=NC(=O)/C(=C/c3ccc(Cl)cc3)S2)CC1 | -4 | -8 | -11 | 1 | -12 | . | .

Screening data from PubChem BioAssay.
